# In ChEMBL document CHEMBL2176871, “Development of ligands at γ-aminobutyrric acid type A (GABAA) receptor subtype as new agents for pain relief” (Bioorg Med Chem, 2011):
# The source made the active and inactive calls. No cut-off for these calls is given here.
# Tests used:
# Bos taurus = species: Bos taurus; assay: Displacement of [3H]Ro151788 from GABA(A)/BzR in bovine cerebral cortex membrane at 10 uM; assay type: cell membranes
# Method in brief: (§1)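 Bovine cerebral cortex membranes in 50 mM Tris-citrate pH 7.4; [3H]flumazenil displacement. Compounds first tested at a fixed 10 µM; Ki determined only when inhibition exceeded 80%, using at least six concentrations. Five experiments run in triplicate; IC50 obtained by iterative curve fitting and converted to Ki with the Cheng–Prusoff equation.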
# [1] = Displacement of [3H]Ro151788 from GABA(A)/BzR in bovine cerebral cortex membrane; assay type: cell membranes, Bos taurus; method in brief: as §1
# Mus musculus [2] = assay: Anxiolytic activity in ip dosed Swiss albino mouse pain model after 30 mins by light/dark box test; assay type: functional, organism-based
# Method in brief: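 Male Swiss albino mice were tested in a light/dark box 30 min after dosing. Read-outs were transfers between compartments and time spent in the illuminated side. Dose volume was 10 ml/kg. Results are means ± SEM of 8 mice.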
# Mus musculus [3] = assay: Anxiolytic activity in ip dosed Swiss albino mouse pain model after 30 mins by light/dark box test in presence of flumazenil; assay type: functional, organism-based
# Method in brief: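 Light/dark box test in male Swiss albino mice, with drug given 30 min before testing and flumazenil 100 mg/kg i.p. co-administered before the test. Read-outs were transfers between compartments and time in the lit side. Results are means ± SEM of 8 mice.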
Structure (SMILES),inhibition (Bos taurus) [%],Ki [1] [nM],Activity (Mus musculus [2]),Activity (Mus musculus [3])
COc1ccccc1CNc1ccc2c(c1)n1ncc(C)c1n[n+]2[O-],> 80,0.78,–,–
[O-][n+]1nc2c(I)cnn2c2cc(NCCc3ccccc3)ccc21,> 80,14.7,–,–
CN1C(=O)CN=C(c2ccccc2)c2cc(Cl)ccc21,–,–,Active,inactive
COc1ccccc1COc1ccc2c(c1)n1ncc(C)c1n[n+]2[O-],> 80,3.02,–,–
[O-][n+]1nc2c(I)cnn2c2cc(NCc3ccc(Cl)cc3)ccc21,> 80,2.44,–,–
[O-][n+]1nc2c(I)cnn2c2cc(Cl)ccc21,–,22.8,–,–
Ic1cnn2c1nnc1ccc(NCc3ccccc3)cc12,> 80,0.71,–,–
COc1ccccc1CNc1ccc2c(c1)n1ncc(I)c1n[n+]2[O-],> 80,0.138,–,–
